The source made the active and inactive calls. No cut-off for these calls is given here.
Experiments:
THP-1 [1] = experiment: Cytotoxicity against human THP1 cells assessed as LDH release at 20.2 uM; format: cell-based; details: thp-1, 20.2 µM
Summary of the method: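 LDH leakage into the medium used as the cytotoxicity read-out, taken at the highest concentration tested.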

PBMC [2] = experiment: Immunomodulatory effect in human PBMC cells assessed as increase in LPS-induced TNF-alpha release at 20.2 uM after 24 hrs by sandwich ELISA; format: functional, cell-based
THP-1 [3] = experiment: Immunomodulatory effect in human THP1 cells assessed as increase in LPS-induced TNF-alpha release at 0.2 uM after 24 hrs by sandwich ELISA relative to LPS; format: functional
Summary of the method: (§1)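 THP-1 cells at 10⁶ cells/ml in RPMI 1640 with 10% heat-inactivated FCS. Co-incubated 24 h with compound (0.2–200 µM) plus E. coli 0127:B8 LPS 1 ng/ml, DMSO vehicle ≤0.2% final. TNF-α in supernatant expressed as % of LPS-induced release, mean ± SD of 6 samples.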

THP-1 [4] = experiment: Toxicity in human THP1 cells assessed TNF-alpha release at 20.2 uM after 3 to 24 hrs by sandwich ELISA; format: cell-based; details: thp-1, 20.2 µM
Summary of the method: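 Time course in THP-1 cells, with release sampled at 3, 8 and 24 h. Cells co-incubated with test agent and 1 ng/ml LPS. Co-incubation was compared with preincubation.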

PBMC [5] = experiment: Cytotoxicity against human PBMC assessed as LDH release at 20.2 uM; format: cell-based
THP-1 [6] = experiment: Toxicity in human THP1 cells assessed TNF-alpha release at 20.2 uM after 24 hrs by sandwich ELISA; format: cell-based; details: thp-1, 24 h
Summary of the method: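 THP-1 in supplemented RPMI 1640 co-incubated 24 h with 20.2 µM compound and 1 ng/ml LPS, DMSO ≤0.2%. TNF-α release expressed as % of the LPS-only response, mean ± SD of 6 samples, Mann-Whitney U test.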

THP-1 [7] = experiment: Immunomodulatory effect in human THP1 cells assessed as increase in LPS-induced TNF-alpha release at 200 uM after 24 hrs by sandwich ELISA relative to LPS; format: functional; summary of the method: as §1
THP-1 [8] = experiment: Immunomodulatory effect in human THP1 cells assessed as increase in LPS-induced TNF-alpha release at 20.2 uM after 24 hrs by sandwich ELISA relative to LPS; format: functional; summary of the method: as §1
THP-1 [9] = experiment: Immunomodulatory effect in human THP1 cells assessed as increase in LPS-induced TNF-alpha release after 24 hrs by sandwich ELISA relative to LPS; format: functional, cell-based; summary of the method: as §1
THP-1 [10] = experiment: Immunomodulatory effect in human THP1 cells assessed as increase in LPS-induced TNF-alpha release at 2 uM after 24 hrs by sandwich ELISA relative to LPS; format: functional; summary of the method: as §1

**Q.** Which Activity (THP-1 [1]) does the source give for `CC(=O)N[C@H]1C(O)O[C@H](CO)[C@@H](O)[C@@H]1O[C@H](C)C(=O)N[C@@H](C)C(=O)N[C@H](CCC(=O)O)C(N)=O` (stereo not given in full) [MURAMYL DIPEPTIDE] here?
**A.** Non-toxic

**Q.** And the Activity (PBMC [2])?
**A.** Active

**Q.** What about the Activity (THP-1 [3]) of the same molecule?
**A.** 108%

**Q.** And the Activity (THP-1 [4])?
**A.** Non-toxic

**Q.** And the Activity (PBMC [5])?
**A.** Non-toxic

**Q.** And the Activity (THP-1 [6])?
**A.** Non-toxic

**Q.** And the Activity (THP-1 [7])?
**A.** 306.8%

**Q.** And the Activity (THP-1 [8])?
**A.** 187.4%

**Q.** What about the Activity (THP-1 [9]) of the same molecule?
**A.** Dose-dependent effect

**Q.** And the Activity (THP-1 [10])?
**A.** 171.8%
